# From ChEMBL document CHEMBL5058577, “EUbOPEN Chemogenomics Library 2 (Multiplex)” (2022)
# System: U2OS
# Experiment: Multiplex assay against U2OS
# Assay type: toxicity, cell-based
# Conditions: human
# How it was run: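 Live cells were stained at seeding with Hoechst33342, BioTracker Green Microtubule Cytoskeleton Dye, MitoTracker Red and Annexin V Alexa Fluor 680. Following compound addition, they were imaged on a CQ1 microscope at 37°C and 5% CO2 and gated by CellPathfinder machine learning into Hoechst high-intensity objects or normal cells, with normal cells split into healthy, pyknosed or fragmented nuclei and pyknosed cells into mitotic or apoptotic. Tubulin, mitochondrial-mass and membrane-permeability phenotypes are per cents of healthy-nucleus cells.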
# [1] = 12 h, 1 µM, compound concentration 1 uM, replicate 1
# [2] = 12 h, 1 µM, compound concentration 1 uM, replicate 2
# [3] = 12 h, 10 µM, compound concentration 10 uM, replicate 1
# [4] = 12 h, 10 µM, compound concentration 10 uM, replicate 2
# [5] = 24 h, 1 µM, compound concentration 1 uM, replicate 1
# [6] = 24 h, 1 µM, compound concentration 1 uM, replicate 2
# [7] = 24 h, 10 µM, compound concentration 10 uM, replicate 1
# [8] = 24 h, 10 µM, compound concentration 10 uM, replicate 2
# [9] = 48 h, 1 µM, compound concentration 1 uM, replicate 1
# [10] = 48 h, 1 µM, compound concentration 1 uM, replicate 2
# [11] = 48 h, 10 µM, compound concentration 10 uM, replicate 1
# [12] = 48 h, 10 µM, compound concentration 10 uM, replicate 2
smiles,measurement,setting,value
COCCn1c(C)c(C)s/c1=N\C(=O)C1C(C)(C)C1(C)C,Population Apoptotic (%),[1],88%
same,Population Fragmented Nuclei (%),[1],24%
same,Population Healthy Nuclei (%),[1],69%
same,Population Hoechst High Intensity Objects (%),[1],0%
same,Population Membrane Permeable-Phenotype (%),[1],8%
same,Population Mitochondria Different-Phenotype (%),[1],1%
same,Population Mitotic Cells (%),[1],11%
same,Population Normal (%),[1],99%
same,Population Pyknosed Nuclei (%),[1],6%
same,Population Tubulin-Different-Phenotype (%),[1],3%
same,Total Cell Count,[1],271
same,Population Apoptotic (%),[2],71%
same,Population Fragmented Nuclei (%),[2],20%
same,Population Healthy Nuclei (%),[2],74%
same,Population Membrane Permeable-Phenotype (%),[2],11%
same,Population Mitochondria Different-Phenotype (%),[2],3%
same,Population Mitotic Cells (%),[2],28%
same,Population Normal (%),[2],100%
same,Population Pyknosed Nuclei (%),[2],5%
same,Population Tubulin-Different-Phenotype (%),[2],5%
same,Total Cell Count,[2],135
same,Population Apoptotic (%),[3],73%
same,Population Fragmented Nuclei (%),[3],33%
same,Population Healthy Nuclei (%),[3],52%
same,Population Hoechst High Intensity Objects (%),[3],2%
same,Population Membrane Permeable-Phenotype (%),[3],10%
same,Population Mitochondria Different-Phenotype (%),[3],4%
same,Population Mitotic Cells (%),[3],26%
same,Population Normal (%),[3],97%
same,Population Pyknosed Nuclei (%),[3],13%
same,Population Tubulin-Different-Phenotype (%),[3],5%
same,Total Cell Count,[3],220
same,Population Apoptotic (%),[4],80%
same,Population Fragmented Nuclei (%),[4],20%
same,Population Healthy Nuclei (%),[4],68%
same,Population Hoechst High Intensity Objects (%),[4],0%
same,Population Membrane Permeable-Phenotype (%),[4],9%
same,Population Mitochondria Different-Phenotype (%),[4],3%
same,Population Mitotic Cells (%),[4],20%
same,Population Normal (%),[4],100%
same,Population Pyknosed Nuclei (%),[4],11%
same,Population Tubulin-Different-Phenotype (%),[4],4%
same,Total Cell Count,[4],135
same,Population Apoptotic (%),[5],89%
same,Population Fragmented Nuclei (%),[5],18%
same,Population Healthy Nuclei (%),[5],75%
same,Population Hoechst High Intensity Objects (%),[5],0%
same,Population Membrane Permeable-Phenotype (%),[5],5%
same,Population Mitochondria Different-Phenotype (%),[5],3%
same,Population Mitotic Cells (%),[5],10%
same,Population Normal (%),[5],99%
same,Population Pyknosed Nuclei (%),[5],6%
same,Population Tubulin-Different-Phenotype (%),[5],2%
same,Total Cell Count,[5],314
same,Population Apoptotic (%),[6],83%
same,Population Healthy Nuclei (%),[6],77%
same,Population Membrane Permeable-Phenotype (%),[6],9%
same,Population Mitotic Cells (%),[6],16%
same,Population Pyknosed Nuclei (%),[6],3%
same,Population Tubulin-Different-Phenotype (%),[6],4%
same,Total Cell Count,[6],157
same,Population Apoptotic (%),[7],80%
same,Population Fragmented Nuclei (%),[7],28%
same,Population Healthy Nuclei (%),[7],58%
same,Population Hoechst High Intensity Objects (%),[7],1%
same,Population Membrane Permeable-Phenotype (%),[7],8%
same,Population Mitochondria Different-Phenotype (%),[7],8%
same,Population Mitotic Cells (%),[7],19%
same,Population Normal (%),[7],98%
same,Population Pyknosed Nuclei (%),[7],12%
same,Population Tubulin-Different-Phenotype (%),[7],2%
same,Total Cell Count,[7],257
same,Population Apoptotic (%),[8],88%
same,Population Fragmented Nuclei (%),[8],21%
same,Population Healthy Nuclei (%),[8],66%
same,Population Membrane Permeable-Phenotype (%),[8],10%
same,Population Mitochondria Different-Phenotype (%),[8],1%
same,Population Mitotic Cells (%),[8],11%
same,Population Tubulin-Different-Phenotype (%),[8],9%
same,Total Cell Count,[8],141
same,Population Apoptotic (%),[9],94%
same,Population Fragmented Nuclei (%),[9],12%
same,Population Healthy Nuclei (%),[9],79%
same,Population Hoechst High Intensity Objects (%),[9],1%
same,Population Membrane Permeable-Phenotype (%),[9],5%
same,Population Mitochondria Different-Phenotype (%),[9],2%
same,Population Mitotic Cells (%),[9],5%
same,Population Normal (%),[9],98%
same,Population Pyknosed Nuclei (%),[9],8%
same,Population Tubulin-Different-Phenotype (%),[9],4%
same,Total Cell Count,[9],459
same,Population Apoptotic (%),[10],100%
same,Population Fragmented Nuclei (%),[10],15%
same,Population Membrane Permeable-Phenotype (%),[10],9%
same,Population Mitochondria Different-Phenotype (%),[10],1%
same,Population Mitotic Cells (%),[10],0%
same,Population Pyknosed Nuclei (%),[10],4%
same,Population Tubulin-Different-Phenotype (%),[10],5%
same,Total Cell Count,[10],218
same,Population Apoptotic (%),[11],81%
same,Population Fragmented Nuclei (%),[11],22%
same,Population Healthy Nuclei (%),[11],62%
same,Population Hoechst High Intensity Objects (%),[11],2%
same,Population Membrane Permeable-Phenotype (%),[11],11%
same,Population Mitochondria Different-Phenotype (%),[11],4%
same,Population Mitotic Cells (%),[11],18%
same,Population Normal (%),[11],97%
same,Population Pyknosed Nuclei (%),[11],14%
same,Population Tubulin-Different-Phenotype (%),[11],5%
same,Total Cell Count,[11],305
same,Population Apoptotic (%),[12],96%
same,Population Fragmented Nuclei (%),[12],15%
same,Population Healthy Nuclei (%),[12],71%
same,Population Hoechst High Intensity Objects (%),[12],1%
same,Population Membrane Permeable-Phenotype (%),[12],4%
same,Population Mitotic Cells (%),[12],4%
same,Population Normal (%),[12],98%
same,Population Pyknosed Nuclei (%),[12],12%
same,Population Tubulin-Different-Phenotype (%),[12],2%
same,Total Cell Count,[12],206
O=C(O)CCC/C=C\CC1C(O)CC(O)C1/C=C/C(O)COc1cccc(Cl)c1 (centres undefined) [CLOPROSTENOL],Population Apoptotic (%),[1],77%
same,Population Fragmented Nuclei (%),[1],30%
same,Population Healthy Nuclei (%),[1],60%
same,Population Hoechst High Intensity Objects (%),[1],3%
same,Population Membrane Permeable-Phenotype (%),[1],2%
same,Population Mitochondria Different-Phenotype (%),[1],0%
same,Population Mitotic Cells (%),[1],22%
same,Population Normal (%),[1],96%
same,Population Pyknosed Nuclei (%),[1],9%
same,Population Tubulin-Different-Phenotype (%),[1],1%
same,Total Cell Count,[1],201
same,Population Apoptotic (%),[2],75%
same,Population Fragmented Nuclei (%),[2],11%
same,Population Healthy Nuclei (%),[2],82%
same,Population Hoechst High Intensity Objects (%),[2],0%
same,Population Membrane Permeable-Phenotype (%),[2],6%
same,Population Mitochondria Different-Phenotype (%),[2],3%
same,Population Mitotic Cells (%),[2],25%
same,Population Normal (%),[2],100%
same,Population Pyknosed Nuclei (%),[2],6%
same,Population Tubulin-Different-Phenotype (%),[2],2%
same,Total Cell Count,[2],129
same,Population Apoptotic (%),[3],92%
same,Population Fragmented Nuclei (%),[3],28%
same,Population Healthy Nuclei (%),[3],60%
same,Population Hoechst High Intensity Objects (%),[3],2%
same,Population Membrane Permeable-Phenotype (%),[3],8%
same,Population Mitochondria Different-Phenotype (%),[3],1%
same,Population Mitotic Cells (%),[3],7%
same,Population Normal (%),[3],97%
same,Population Pyknosed Nuclei (%),[3],10%
same,Population Tubulin-Different-Phenotype (%),[3],3%
same,Total Cell Count,[3],272
same,Population Apoptotic (%),[4],45%
same,Population Fragmented Nuclei (%),[4],9%
same,Population Healthy Nuclei (%),[4],81%
same,Population Hoechst High Intensity Objects (%),[4],0%
same,Population Membrane Permeable-Phenotype (%),[4],9%
same,Population Mitochondria Different-Phenotype (%),[4],6%
same,Population Mitotic Cells (%),[4],54%
same,Population Normal (%),[4],100%
same,Population Pyknosed Nuclei (%),[4],8%
same,Total Cell Count,[4],131
same,Population Apoptotic (%),[5],81%
same,Population Fragmented Nuclei (%),[5],24%
same,Population Healthy Nuclei (%),[5],63%
same,Population Hoechst High Intensity Objects (%),[5],1%
same,Population Membrane Permeable-Phenotype (%),[5],4%
same,Population Mitochondria Different-Phenotype (%),[5],2%
same,Population Mitotic Cells (%),[5],18%
same,Population Normal (%),[5],98%
same,Population Pyknosed Nuclei (%),[5],11%
same,Population Tubulin-Different-Phenotype (%),[5],2%
same,Total Cell Count,[5],237
same,Population Apoptotic (%),[6],75%
same,Population Fragmented Nuclei (%),[6],15%
same,Population Healthy Nuclei (%),[6],77%
same,Population Hoechst High Intensity Objects (%),[6],0%
same,Population Membrane Permeable-Phenotype (%),[6],6%
same,Population Mitotic Cells (%),[6],25%
same,Population Normal (%),[6],100%
same,Population Pyknosed Nuclei (%),[6],7%
same,Population Tubulin-Different-Phenotype (%),[6],4%
same,Total Cell Count,[6],157
same,Population Apoptotic (%),[7],90%
same,Population Fragmented Nuclei (%),[7],23%
same,Population Healthy Nuclei (%),[7],66%
same,Population Hoechst High Intensity Objects (%),[7],2%
same,Population Membrane Permeable-Phenotype (%),[7],7%
same,Population Mitochondria Different-Phenotype (%),[7],2%
same,Population Mitotic Cells (%),[7],10%
same,Population Normal (%),[7],97%
same,Population Pyknosed Nuclei (%),[7],10%
same,Population Tubulin-Different-Phenotype (%),[7],3%
same,Total Cell Count,[7],306
same,Population Apoptotic (%),[8],70%
same,Population Fragmented Nuclei (%),[8],11%
same,Population Healthy Nuclei (%),[8],82%
same,Population Hoechst High Intensity Objects (%),[8],0%
same,Population Membrane Permeable-Phenotype (%),[8],11%
same,Population Mitochondria Different-Phenotype (%),[8],4%
same,Population Mitotic Cells (%),[8],30%
same,Population Normal (%),[8],100%
same,Population Pyknosed Nuclei (%),[8],5%
same,Population Tubulin-Different-Phenotype (%),[8],4%
same,Total Cell Count,[8],177
same,Population Apoptotic (%),[9],89%
same,Population Fragmented Nuclei (%),[9],20%
same,Population Healthy Nuclei (%),[9],70%
same,Population Hoechst High Intensity Objects (%),[9],1%
same,Population Membrane Permeable-Phenotype (%),[9],2%
same,Population Mitochondria Different-Phenotype (%),[9],1%
same,Population Mitotic Cells (%),[9],10%
same,Population Normal (%),[9],98%
same,Population Pyknosed Nuclei (%),[9],8%
same,Population Tubulin-Different-Phenotype (%),[9],0%
same,Total Cell Count,[9],344
same,Population Apoptotic (%),[10],81%
same,Population Fragmented Nuclei (%),[10],11%
same,Population Healthy Nuclei (%),[10],81%
same,Population Hoechst High Intensity Objects (%),[10],0%
same,Population Membrane Permeable-Phenotype (%),[10],6%
same,Population Mitochondria Different-Phenotype (%),[10],3%
same,Population Mitotic Cells (%),[10],18%
same,Population Normal (%),[10],99%
same,Population Pyknosed Nuclei (%),[10],7%
same,Population Tubulin-Different-Phenotype (%),[10],2%
same,Total Cell Count,[10],229
same,Population Apoptotic (%),[11],91%
same,Population Fragmented Nuclei (%),[11],18%
same,Population Healthy Nuclei (%),[11],67%
same,Population Hoechst High Intensity Objects (%),[11],3%
same,Population Membrane Permeable-Phenotype (%),[11],6%
same,Population Mitochondria Different-Phenotype (%),[11],1%
same,Population Mitotic Cells (%),[11],8%
same,Population Normal (%),[11],96%
same,Population Pyknosed Nuclei (%),[11],14%
same,Population Tubulin-Different-Phenotype (%),[11],4%
same,Total Cell Count,[11],396
same,Population Apoptotic (%),[12],84%
same,Population Fragmented Nuclei (%),[12],12%
same,Population Healthy Nuclei (%),[12],82%
same,Population Hoechst High Intensity Objects (%),[12],2%
same,Population Membrane Permeable-Phenotype (%),[12],10%
same,Population Mitochondria Different-Phenotype (%),[12],2%
same,Population Mitotic Cells (%),[12],15%
same,Population Normal (%),[12],97%
same,Population Pyknosed Nuclei (%),[12],5%
same,Total Cell Count,[12],246
